# From ChEMBL document CHEMBL4689842, “EUbOPEN Chemogenomics Library wave 1” (2021)
# How the values were obtained:
# U2OS [1] = assay: Incucyte cell viability with U2OS; assay type: toxicity, cell-based; settings: human, 10 µM, compound concentration 10 uM; also: filed as whole numbers so only -1 and 0 and 1 occur
# U2OS [2] = assay: Multiplex assay against U2OS; assay type: toxicity, cell-based; settings: human
# In short: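 Tubulin, mitochondrial-mass and membrane-permeability phenotypes are per cents of healthy-nucleus cells. Cells were gated by CellPathfinder machine learning into Hoechst high-intensity objects or normal cells, normal cells into healthy, pyknosed or fragmented nuclei, and pyknosed cells into mitotic or apoptotic. Before that, live cells stained at seeding with Hoechst33342, BioTracker Green Microtubule Cytoskeleton Dye, MitoTracker Red and Annexin V Alexa Fluor 680 were imaged on a CQ1 microscope at 37°C and 5% CO2 after compound addition.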
# [3] = 12 h, 1 µM, compound concentration 1 uM, replicate 1
# [4] = 12 h, 1 µM, compound concentration 1 uM, replicate 2
# [5] = 12 h, 10 µM, compound concentration 10 uM, replicate 1
# [6] = 12 h, 10 µM, compound concentration 10 uM, replicate 2
# [7] = 24 h, 1 µM, compound concentration 1 uM, replicate 1
# [8] = 24 h, 1 µM, compound concentration 1 uM, replicate 2
# [9] = 24 h, 10 µM, compound concentration 10 uM, replicate 1
# [10] = 24 h, 10 µM, compound concentration 10 uM, replicate 2
# [11] = 48 h, 1 µM, compound concentration 1 uM, replicate 1
# [12] = 48 h, 1 µM, compound concentration 1 uM, replicate 2
# [13] = 48 h, 10 µM, compound concentration 10 uM, replicate 1
# [14] = 48 h, 10 µM, compound concentration 10 uM, replicate 2
compound,measurement,setting,value
CCn1c(-c2nonc2N)nc2cnc(Oc3cccc(NC(=O)c4ccc(OCCN5CCOCC5)cc4)c3)cc21 [GSK-269962A],Growth Rate,"U2OS [1]; 12 h, replicate number 1, timepoint 12 hours",1
same,Growth Rate,"U2OS [1]; 18 h, replicate number 1, timepoint 18 hours",1
same,Growth Rate,"U2OS [1]; 24 h, replicate number 1, timepoint 24 hours",1
same,Population Apoptotic (%),U2OS [2]; [3],43%
same,Population Fragmented Nuclei (%),U2OS [2]; [3],14%
same,Population Healthy Nuclei (%),U2OS [2]; [3],64%
same,Population Hoechst High Intensity Objects (%),U2OS [2]; [3],12%
same,Population Membrane Permeable-Phenotype (%),U2OS [2]; [3],13%
same,Population Mitochondria Different-Phenotype (%),U2OS [2]; [3],17%
same,Population Mitotic Cells (%),U2OS [2]; [3],56%
same,Population Normal (%),U2OS [2]; [3],87%
same,Population Pyknosed Nuclei (%),U2OS [2]; [3],21%
same,Population Tubulin-Different-Phenotype (%),U2OS [2]; [3],13%
same,Total Cell Count,U2OS [2]; [3],156
same,Population Apoptotic (%),U2OS [2]; [4],20%
same,Population Fragmented Nuclei (%),U2OS [2]; [4],20%
same,Population Healthy Nuclei (%),U2OS [2]; [4],72%
same,Population Hoechst High Intensity Objects (%),U2OS [2]; [4],2%
same,Population Membrane Permeable-Phenotype (%),U2OS [2]; [4],14%
same,Population Mitochondria Different-Phenotype (%),U2OS [2]; [4],16%
same,Population Mitotic Cells (%),U2OS [2]; [4],80%
same,Population Normal (%),U2OS [2]; [4],97%
same,Population Pyknosed Nuclei (%),U2OS [2]; [4],7%
same,Population Tubulin-Different-Phenotype (%),U2OS [2]; [4],14%
same,Total Cell Count,U2OS [2]; [4],45
same,Population Apoptotic (%),U2OS [2]; [5],50%
same,Population Fragmented Nuclei (%),U2OS [2]; [5],15%
same,Population Healthy Nuclei (%),U2OS [2]; [5],53%
same,Population Hoechst High Intensity Objects (%),U2OS [2]; [5],10%
same,Population Membrane Permeable-Phenotype (%),U2OS [2]; [5],36%
same,Population Mitochondria Different-Phenotype (%),U2OS [2]; [5],94%
same,Population Mitotic Cells (%),U2OS [2]; [5],49%
same,Population Normal (%),U2OS [2]; [5],90%
same,Population Pyknosed Nuclei (%),U2OS [2]; [5],30%
same,Total Cell Count,U2OS [2]; [5],121
same,Population Apoptotic (%),U2OS [2]; [6],31%
same,Population Fragmented Nuclei (%),U2OS [2]; [6],20%
same,Population Healthy Nuclei (%),U2OS [2]; [6],57%
same,Population Hoechst High Intensity Objects (%),U2OS [2]; [6],7%
same,Population Membrane Permeable-Phenotype (%),U2OS [2]; [6],45%
same,Population Mitochondria Different-Phenotype (%),U2OS [2]; [6],97%
same,Population Mitotic Cells (%),U2OS [2]; [6],68%
same,Population Normal (%),U2OS [2]; [6],92%
same,Population Pyknosed Nuclei (%),U2OS [2]; [6],22%
same,Population Tubulin-Different-Phenotype (%),U2OS [2]; [6],100%
same,Total Cell Count,U2OS [2]; [6],71
same,Population Apoptotic (%),U2OS [2]; [7],43%
same,Population Fragmented Nuclei (%),U2OS [2]; [7],10%
same,Population Healthy Nuclei (%),U2OS [2]; [7],71%
same,Population Hoechst High Intensity Objects (%),U2OS [2]; [7],7%
same,Population Membrane Permeable-Phenotype (%),U2OS [2]; [7],6%
same,Population Mitochondria Different-Phenotype (%),U2OS [2]; [7],18%
same,Population Mitotic Cells (%),U2OS [2]; [7],56%
same,Population Normal (%),U2OS [2]; [7],92%
same,Population Pyknosed Nuclei (%),U2OS [2]; [7],17%
same,Population Tubulin-Different-Phenotype (%),U2OS [2]; [7],8%
same,Total Cell Count,U2OS [2]; [7],174
same,Population Apoptotic (%),U2OS [2]; [8],75%
same,Population Fragmented Nuclei (%),U2OS [2]; [8],11%
same,Population Healthy Nuclei (%),U2OS [2]; [8],77%
same,Population Hoechst High Intensity Objects (%),U2OS [2]; [8],2%
same,Population Membrane Permeable-Phenotype (%),U2OS [2]; [8],1%
same,Population Mitochondria Different-Phenotype (%),U2OS [2]; [8],10%
same,Population Mitotic Cells (%),U2OS [2]; [8],25%
same,Population Normal (%),U2OS [2]; [8],97%
same,Population Pyknosed Nuclei (%),U2OS [2]; [8],11%
same,Population Tubulin-Different-Phenotype (%),U2OS [2]; [8],14%
same,Total Cell Count,U2OS [2]; [8],59
same,Population Apoptotic (%),U2OS [2]; [9],70%
same,Population Fragmented Nuclei (%),U2OS [2]; [9],13%
same,Population Healthy Nuclei (%),U2OS [2]; [9],55%
same,Population Hoechst High Intensity Objects (%),U2OS [2]; [9],9%
same,Population Membrane Permeable-Phenotype (%),U2OS [2]; [9],52%
same,Population Mitochondria Different-Phenotype (%),U2OS [2]; [9],98%
same,Population Mitotic Cells (%),U2OS [2]; [9],29%
same,Population Normal (%),U2OS [2]; [9],90%
same,Population Pyknosed Nuclei (%),U2OS [2]; [9],30%
same,Total Cell Count,U2OS [2]; [9],138
same,Population Apoptotic (%),U2OS [2]; [10],53%
same,Population Fragmented Nuclei (%),U2OS [2]; [10],30%
same,Population Healthy Nuclei (%),U2OS [2]; [10],52%
same,Population Hoechst High Intensity Objects (%),U2OS [2]; [10],5%
same,Population Membrane Permeable-Phenotype (%),U2OS [2]; [10],67%
same,Population Mitochondria Different-Phenotype (%),U2OS [2]; [10],97%
same,Population Mitotic Cells (%),U2OS [2]; [10],46%
same,Population Normal (%),U2OS [2]; [10],94%
same,Population Pyknosed Nuclei (%),U2OS [2]; [10],17%
same,Population Tubulin-Different-Phenotype (%),U2OS [2]; [10],100%
same,Total Cell Count,U2OS [2]; [10],73
same,Population Apoptotic (%),U2OS [2]; [11],48%
same,Population Fragmented Nuclei (%),U2OS [2]; [11],14%
same,Population Healthy Nuclei (%),U2OS [2]; [11],70%
same,Population Hoechst High Intensity Objects (%),U2OS [2]; [11],4%
same,Population Membrane Permeable-Phenotype (%),U2OS [2]; [11],7%
same,Population Mitochondria Different-Phenotype (%),U2OS [2]; [11],22%
same,Population Mitotic Cells (%),U2OS [2]; [11],52%
same,Population Normal (%),U2OS [2]; [11],95%
same,Population Pyknosed Nuclei (%),U2OS [2]; [11],15%
same,Population Tubulin-Different-Phenotype (%),U2OS [2]; [11],7%
same,Total Cell Count,U2OS [2]; [11],230
same,Population Apoptotic (%),U2OS [2]; [12],33%
same,Population Fragmented Nuclei (%),U2OS [2]; [12],10%
same,Population Healthy Nuclei (%),U2OS [2]; [12],81%
same,Population Hoechst High Intensity Objects (%),U2OS [2]; [12],7%
same,Population Membrane Permeable-Phenotype (%),U2OS [2]; [12],8%
same,Population Mitochondria Different-Phenotype (%),U2OS [2]; [12],11%
same,Population Mitotic Cells (%),U2OS [2]; [12],66%
same,Population Normal (%),U2OS [2]; [12],92%
same,Population Pyknosed Nuclei (%),U2OS [2]; [12],9%
same,Population Tubulin-Different-Phenotype (%),U2OS [2]; [12],17%
same,Total Cell Count,U2OS [2]; [12],82
same,Population Apoptotic (%),U2OS [2]; [13],64%
same,Population Fragmented Nuclei (%),U2OS [2]; [13],21%
same,Population Healthy Nuclei (%),U2OS [2]; [13],43%
same,Population Hoechst High Intensity Objects (%),U2OS [2]; [13],6%
same,Population Membrane Permeable-Phenotype (%),U2OS [2]; [13],71%
same,Population Mitochondria Different-Phenotype (%),U2OS [2]; [13],100%
same,Population Mitotic Cells (%),U2OS [2]; [13],35%
same,Population Normal (%),U2OS [2]; [13],93%
same,Population Pyknosed Nuclei (%),U2OS [2]; [13],34%
same,Population Tubulin-Different-Phenotype (%),U2OS [2]; [13],100%
same,Total Cell Count,U2OS [2]; [13],169
same,Population Apoptotic (%),U2OS [2]; [14],57%
same,Population Fragmented Nuclei (%),U2OS [2]; [14],13%
same,Population Healthy Nuclei (%),U2OS [2]; [14],59%
same,Population Hoechst High Intensity Objects (%),U2OS [2]; [14],10%
same,Population Membrane Permeable-Phenotype (%),U2OS [2]; [14],87%
same,Population Mitochondria Different-Phenotype (%),U2OS [2]; [14],97%
same,Population Mitotic Cells (%),U2OS [2]; [14],42%
same,Population Normal (%),U2OS [2]; [14],89%
same,Population Pyknosed Nuclei (%),U2OS [2]; [14],27%
same,Total Cell Count,U2OS [2]; [14],108
